Screens from PubChem.
The list is not random: actives were taken first. Their share in the collection is about 11%.
M1 antag – antagonists of rat M1 muscarinic receptor | 64,000 tested, 3.4% active | B-score at 10 µM | CHO-M1 cells, Fluo-4 calcium, ACh EC80 antagonist mode; stronger effect = lower value | Muscarinic acetylcholine receptor M1 (Rattus norvegicus), P08482 | AID 628, 2007;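 active = calcium fluorescence response, raw or row-and-column corrected B-score, differing from the plate sample mean either way at a set confidence level, mostly lower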
S1P3 ag – human S1P3 receptor agonists, primary screen, cell-based, primary and confirmation, NFAT-BLA reporter. S1P3 NFAT-BLA reporter cells, agonism, FRET ratio; relative to 1 µM S1P, basal subtracted. activation, % at 4.5 µM. 60,000 tested, 0.1% active;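 active = activation above the screen-wide mean plus 3 SD, cut at about 4.5% in these data, passing the limit was not always enough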
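Assay system: CHO cells stably expressing human S1P3, Gα16 and NFAT-β-lactamase reporter. Timing: overnight plating, 4 h compound 37 °C, 2 h substrate RT. Signal: β-lactamase FRET emission ratio 460/535 nm. Measure: percent activation versus median 1 µM S1P response, basal-subtracted, per plate. Repeats: primary screen single test, confirmation screen in triplicate.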
S1P1 ag-PAM – S1P1 agonists and agonism potentiators, primary screen, cell-based, primary and confirmation screens, CRE-bla reporter. AID 449, 2006. 56,000 tested, 0.57% active. S1P1 CRE-bla cells, forskolin, beta-lactamase FRET, potentiator mode; S1P1 agonist co-added at EC20, 2 nM; 100% = saturating reference agonist, 0% = basal. activation, % at 9.5 µM;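 active = activation above a cutoff set at the mean activation of all tested compounds plus 3 SD, cut at about 54% in these data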;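 note: forskolin at 4 µM as EC80 and the EC20 agonist is SEW2871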
Target sequence (P21453 whole entry, looked up): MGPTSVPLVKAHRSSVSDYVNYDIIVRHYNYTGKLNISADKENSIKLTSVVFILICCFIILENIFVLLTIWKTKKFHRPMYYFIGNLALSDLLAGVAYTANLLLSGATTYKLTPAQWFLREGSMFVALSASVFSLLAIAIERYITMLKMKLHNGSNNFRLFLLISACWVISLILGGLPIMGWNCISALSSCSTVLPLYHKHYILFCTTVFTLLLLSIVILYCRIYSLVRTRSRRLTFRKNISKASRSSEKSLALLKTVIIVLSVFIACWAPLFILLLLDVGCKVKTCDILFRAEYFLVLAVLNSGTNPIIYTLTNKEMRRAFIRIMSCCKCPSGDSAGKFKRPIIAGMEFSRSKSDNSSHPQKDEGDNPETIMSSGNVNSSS
D1 mod – D1 CRE-luciferase signal change, two-sided – cell-based, HEK293 D1, dopamine EC30, D1 allosteric modulator project, primary screen | D(1A) dopamine receptor (Homo sapiens), P21728 | AID 641, 2007 | dopamine EC30 potentiation; actives deviate in either direction | 58,000 tested, 5.9% active | B-score at 10 µM;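 active = luminescence count or its row- and column-corrected plate score outside the 99.7% band of the plate's sample wells, on either side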
M1 agonist – M1 muscarinic receptor agonists, primary screen, CHO-M1 cells, Fluo-4 calcium, agonist mode; 64,000 tested, 3% active; B-score at 10 µM; AID 626, 2007; Fluo-4 calcium fluorescence; stronger effect = higher value;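 active = fluorescence rise, raw or as B-score row- and column-corrected plate score, outside the 99.7% band of its plate's samples, either direction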
M1 agonist conf – rat M1 muscarinic receptor agonists, confirmation, CHO-M1 cells, Fluo-4 calcium, duplicate retest; AID 1488, 2009; 1,700 tested, 19% active; shares compounds with M1 agonist; Fluo-4 calcium fluorescence, agonist mode; actives lie on both sides; fluorescence change (max-min) at 10 µM;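 active = fluorescence change differs from the solvent-only DMSO control mean at a set confidence level in both duplicate runs; inconclusive = differs from solvent-only control mean in just one of two runs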;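 note: an EC20 dose of acetylcholine follows compound addition during the same imaging run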
M4 ag counter – agonist activity at rat M4 receptor, confirmation, counter-screen for M1 allosteric modulator project, cell-based, agonist mode; shares compounds with M1 agonist; AID 1741, 2009; fluorescence change (max-min) at 10 µM; 1,700 tested, 9% active; CHO M4/Gqi5 cells, Fluo-4 calcium fluorescence; actives lie on both sides;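 active = fluorescence change differing from the plate's solvent-only control wells at 99.7% confidence in both duplicates, whether higher or lower; inconclusive = differs from solvent controls in only one of two duplicates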
Hits are given with their value.

`CCn1nnc(-c2ccccc2NC(=O)c2cc(OC)cc(OC)c2)n1` gave M1 antag inactive, S1P3 ag inactive, S1P1 ag-PAM inactive, D1 mod inactive and M1 agonist inactive.
`O=C(O)c1[nH]nc2c1COc1ccccc1-2` gave M1 antag inactive, S1P3 ag inactive, S1P1 ag-PAM inactive, D1 mod inactive and M1 agonist inactive.
For COc1ccc(-n2c(O)c(/C=N/n3cnnc3)c3ccccc3c2=O)cc1 the results were M1 antag inactive, S1P3 ag inactive, S1P1 ag-PAM inactive, D1 mod inactive, M1 agonist 15, M1 agonist conf 164 and M4 ag counter inactive.
For CC(=O)c1sc(NC(=O)C=C(C)C)nc1C the results were M1 antag inactive, S1P3 ag inactive, D1 mod inactive, M1 agonist -2.22, M1 agonist conf -25.2 and M4 ag counter inactive.
CCOC(=O)c1cc2c(=O)n(C)c3ccccc3c2s1 was read as S1P3 ag inactive, S1P1 ag-PAM inactive and D1 mod inactive.
CC(=O)c1sc(NC(=O)C2(F)C(F)(F)C(F)(F)C(F)(F)C(F)(F)C2(F)F)nc1C was read as M1 antag inactive, S1P3 ag inactive, S1P1 ag-PAM 111.0, D1 mod -2.11, M1 agonist 9.24, M1 agonist conf inactive and M4 ag counter inconclusive.
COc1ccc(N2C(=O)C3CCCN3C2c2ccc(C)o2)cc1Cl (centres undefined) was read as M1 antag inactive, S1P3 ag inactive, S1P1 ag-PAM inactive, D1 mod inactive and M1 agonist inactive.
For Cc1nc2ccccc2n2c(O)c(CC(=O)O)cc12 the results were M1 antag inactive, S1P3 ag inactive, S1P1 ag-PAM inactive, D1 mod inactive, M1 agonist 269, M1 agonist conf 1125 and M4 ag counter 1088.
Screening O=C(Nc1cccnc1)C1CC(c2ccc(Cl)c(Cl)c2)=NO1 (centres undefined) returned M1 antag inactive, S1P3 ag inactive, S1P1 ag-PAM inactive, M1 agonist -2.6, M1 agonist conf inactive and M4 ag counter inactive.
Screening Cc1ccc(S(=O)(=O)CC(=O)N(C)C)cc1 returned M1 antag inactive, D1 mod inactive and M1 agonist inactive.
Screening CCCCCCOC(=O)C(C#N)c1nc2ccccc2nc1N1CCN(CC)CC1 (centres undefined) returned M1 antag inactive, S1P3 ag inactive, S1P1 ag-PAM inactive, D1 mod -4.1, M1 agonist 4.1, M1 agonist conf inactive and M4 ag counter inactive.
`O=c1c2ccccc2c(/C=N/n2cnnc2)c(O)n1-c1ccccc1` gave M1 antag inactive, S1P3 ag inactive, S1P1 ag-PAM inactive, D1 mod inactive, M1 agonist 9, M1 agonist conf 149 and M4 ag counter 123.
O=C(Nc1cccc(F)c1)C1C2C=CC3(CN(CCCN4CCOCC4)C(=O)C13)O2 (centres undefined) was read as M1 antag inactive, S1P3 ag inactive, S1P1 ag-PAM inactive, D1 mod inactive and M1 agonist inactive.
For CC1(C)CC2(CC(C)(C)NC(=O)N2)NC(=O)N1 the results were M1 antag inactive, D1 mod inactive and M1 agonist inactive.
Cc1ccc(N(CC(=O)N2CCN(C3CCCCC3)CC2)S(=O)(=O)c2cccnc2)cc1 was read as M1 antag inactive, S1P3 ag inactive, S1P1 ag-PAM inactive, D1 mod inactive and M1 agonist inactive.
Screening CCC1C2CN(C(C)=O)CC=C2C(C#N)=C(N)C1(C#N)C#N (centres undefined) returned M1 antag inactive, S1P3 ag inactive, S1P1 ag-PAM inactive, D1 mod inactive and M1 agonist inactive.
For Cc1ccc(C)c(N2CCN(C(=O)CCCOc3cc(=O)n(C)c4ccccc34)CC2)c1 the results were M1 antag inactive, S1P3 ag inactive, S1P1 ag-PAM inactive, D1 mod inactive, M1 agonist 5.85, M1 agonist conf inactive and M4 ag counter inactive.
CCC(Oc1ccccc1)C(=O)Nc1ccc(S(=O)(=O)NCC2CCCO2)cc1 (centres undefined) was read as M1 antag inactive, S1P3 ag inactive, S1P1 ag-PAM inactive, D1 mod inactive, M1 agonist -2.2, M1 agonist conf inactive and M4 ag counter inactive.
Screening Cc1cc(C)cc(OC(=O)N2CCOCC2)c1 returned M1 antag inactive, S1P3 ag inactive, S1P1 ag-PAM inactive, D1 mod inactive and M1 agonist inactive.
For OC(CN1CCOCC1)CN(c1ccccc1)c1ccccc1 (centres undefined) the results were M1 antag inactive, S1P3 ag inactive, S1P1 ag-PAM inactive, D1 mod inactive and M1 agonist inactive.
Screening O=C(NCCCn1ccnc1)c1cc2c(s1)CCCCC2 returned M1 antag inactive, S1P3 ag inactive, S1P1 ag-PAM inactive, D1 mod inactive and M1 agonist inactive.
For COC(=O)C1=C(NC(=O)c2cccc(C)c2)CCS1 the results were S1P3 ag inactive and S1P1 ag-PAM inactive.
`Cn1c(=O)c2cc(NC(=O)c3ccccc3Cl)c(=O)oc2n(C)c1=O` gave M1 antag inactive, D1 mod inactive and M1 agonist inactive.
Screening CC(C)NC(=O)CCNC(=O)c1ccc(F)cc1 returned M1 antag inactive, S1P3 ag inactive, S1P1 ag-PAM inactive, D1 mod inactive and M1 agonist inactive.
O=C(O)Cn1cc(C(=O)c2cccs2)c2ccccc21 was read as M1 antag inactive, S1P3 ag inactive, S1P1 ag-PAM inactive, D1 mod inactive and M1 agonist inactive.
COC(=O)c1ccccc1COn1c(=O)c(C)[n+]([O-])c2ccccc21 was read as M1 antag inactive, S1P3 ag inactive, S1P1 ag-PAM inactive, D1 mod inactive and M1 agonist inactive.
Cc1ccc2c(c1)NC(=O)C(CC(=O)NCCCN1CCCCC1)O2 (centres undefined) was read as M1 antag inactive, S1P3 ag inactive, S1P1 ag-PAM inactive, D1 mod inactive and M1 agonist inactive.
`CCOC(=O)C1CCCN(CCC(=O)Nc2ccc(F)c(F)c2)C1` (centres undefined) gave M1 antag inactive, S1P3 ag inactive, S1P1 ag-PAM inactive, D1 mod inactive, M1 agonist 5.77, M1 agonist conf inactive and M4 ag counter inactive.
